The source of these data is ChEMBL document CHEMBL1130338, “(E)- and (Z)-7-arylidenenaltrexones: synthesis and opioid receptor radioligand displacement assays” (J Med Chem, 1997).

SMILES strings stand for the structures. pKi: −log10 of the molar value.

One assay deals with Mu-type opioid receptor (Cavia porcellus, UniProt P97266). Nature of the assay: Binding affinity was determined in a crude membrane preparation from guinea pig brain by displacement of [3H]DAMGO from Opioid receptor mu 1. The format is cell membranes. In a few lines: (§1)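 Guinea pig brain (less cerebellum) homogenized in 0.05 M Tris pH 7.4, pelleted at 25000g (4 °C, 20 min), stored in 0.32 M sucrose at –70 °C. Diluted 1:60, giving 0.8–1.5 mg protein/mL. Radioligands at 1.0 nM ([3H]DAMGO μ, [3H]DPDPE δ, [3H]U69,593 κ). Test ligand in duplicate at nine concentrations, 1.0–1000 nM. Nonspecific binding with 10 μM naloxone. Incubated 60 min at 25 °C, then filtered and counted. Ki from IC50 via Cheng–Prusoff using KD measured in this homogenate.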
In general terms: Displacement assays read how much labelled ligand stays bound in the presence of the test substance.

Assay [1] deals with Opioid receptors; mu & delta (UniProt P41143+P35372). Nature of the assay: Selectivity ratio measured in terms of delta opioid receptor to the mu opioid receptor. The format is protein assay. Particulars: Cavia porcellus.
The target in assay [2] is Kappa-type opioid receptor (Cavia porcellus, UniProt P41144). Nature of the assay: Binding affinity was determined in a crude membrane preparation from guinea pig brain by displacement of [3H]U-69593 from Opioid receptor kappa 1. The format is cell membranes. In a few lines: as §1
Sequence of Kappa-type opioid receptor (P41144 whole entry): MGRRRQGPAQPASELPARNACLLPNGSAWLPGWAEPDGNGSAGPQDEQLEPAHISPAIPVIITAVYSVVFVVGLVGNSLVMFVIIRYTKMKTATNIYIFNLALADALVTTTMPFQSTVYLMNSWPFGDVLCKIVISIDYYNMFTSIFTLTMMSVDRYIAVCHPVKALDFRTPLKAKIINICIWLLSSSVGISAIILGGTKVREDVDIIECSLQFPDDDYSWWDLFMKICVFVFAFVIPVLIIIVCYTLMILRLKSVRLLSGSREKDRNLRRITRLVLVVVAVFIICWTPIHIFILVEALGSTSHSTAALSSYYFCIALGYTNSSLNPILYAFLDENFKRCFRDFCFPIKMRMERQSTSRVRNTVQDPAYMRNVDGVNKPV

Sequence of Opioid receptors; mu & delta (P35372 whole entry, looked up): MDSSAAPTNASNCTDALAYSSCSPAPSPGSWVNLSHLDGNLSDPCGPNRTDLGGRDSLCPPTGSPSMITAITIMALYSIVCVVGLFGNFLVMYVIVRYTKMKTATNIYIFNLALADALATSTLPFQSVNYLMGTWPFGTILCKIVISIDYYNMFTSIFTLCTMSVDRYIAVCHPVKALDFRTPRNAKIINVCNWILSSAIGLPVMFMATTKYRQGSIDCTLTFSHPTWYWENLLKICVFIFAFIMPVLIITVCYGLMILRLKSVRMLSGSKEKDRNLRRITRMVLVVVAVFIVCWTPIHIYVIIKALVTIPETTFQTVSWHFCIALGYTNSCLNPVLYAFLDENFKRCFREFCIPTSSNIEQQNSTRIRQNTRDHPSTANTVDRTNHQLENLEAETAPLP
Sequence of Opioid receptors; mu & delta (P41143 whole entry, looked up): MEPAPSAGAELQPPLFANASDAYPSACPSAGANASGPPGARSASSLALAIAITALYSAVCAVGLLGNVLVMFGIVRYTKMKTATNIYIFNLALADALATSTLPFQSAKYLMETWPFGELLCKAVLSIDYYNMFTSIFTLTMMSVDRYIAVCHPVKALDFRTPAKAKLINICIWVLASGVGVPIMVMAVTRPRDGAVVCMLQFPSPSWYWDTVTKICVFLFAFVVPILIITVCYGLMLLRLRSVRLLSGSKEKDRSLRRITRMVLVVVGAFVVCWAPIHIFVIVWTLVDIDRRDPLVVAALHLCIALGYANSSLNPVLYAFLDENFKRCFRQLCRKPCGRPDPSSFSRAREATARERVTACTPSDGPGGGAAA
Sequence of Mu-type opioid receptor (P97266 whole entry): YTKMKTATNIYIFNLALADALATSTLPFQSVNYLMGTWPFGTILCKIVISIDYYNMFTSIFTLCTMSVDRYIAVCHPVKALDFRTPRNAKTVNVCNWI

Regarding `O=C1/C(=C\c2cccc3ccccc23)C[C@@]2(O)[C@H]3Cc4ccc(O)c5c4C2(CCN3CC2CC2)[C@H]1O5`, the pKi on Mu-type opioid receptor is 7.96; in assay [2] it was 7.43. Besides, the Selectivity ratio in assay [1] turned out to be 15.
Take `O=C1/C(=C\c2c3ccccc3cc3ccccc23)C[C@@]2(O)[C@H]3Cc4ccc(O)c5c4C2(CCN3CC2CC2)[C@H]1O5`: the results for the pKi (at Mu-type opioid receptor; in assay [2]) were 7.47 and 7.00, respectively. In assay [1], the Selectivity ratio worked out at 14.
The matching figures for `O=C1/C(=C/c2c3ccccc3cc3ccccc23)C[C@@]2(O)[C@H]3Cc4ccc(O)c5c4C2(CCN3CC2CC2)[C@H]1O5`: 6.96, 6.77 and 6.4.
The corresponding values for `O=C1/C(=C/c2ccccc2)C[C@@]2(O)[C@H]3Cc4ccc(O)c5c4[C@@]2(CCN3CC2CC2)[C@H]1O5` [BNTX] are 7.59, 7.32 and 4.
As to `O=C1/C(=C/c2ccc(-c3ccccc3)cc2)C[C@@]2(O)[C@H]3Cc4ccc(O)c5c4C2(CCN3CC2CC2)[C@H]1O5`, the values for the pKi (on Mu-type opioid receptor; in assay [2]) were 7.30 and 6.72, respectively. Further, the Selectivity ratio in assay [1] came to 0.6.
The corresponding values for `O=C1/C(=C/c2cccc3ccccc23)C[C@@]2(O)[C@H]3Cc4ccc(O)c5c4C2(CCN3CC2CC2)[C@H]1O5` are 7.44, 6.92 and 7.5.
The matching figures for `O=C1/C(=C\c2ccccc2)C[C@@]2(O)[C@H]3Cc4ccc(O)c5c4[C@@]2(CCN3CC2CC2)[C@H]1O5`: 7.48, 7.47 and 8.6.
Consider `CC(C)CN1CCC23c4c5ccc(O)c4O[C@H]2C(=O)/C(=C\c2ccc4ccccc4c2)C[C@@]3(O)[C@H]1C5`, for which the Selectivity ratio in assay [1] was 3.
`O=C1/C(=C/c2ccc3ccccc3c2)C[C@@]2(O)[C@H]3Cc4ccc(O)c5c4C2(CCN3CC2CC2)[C@H]1O5`: the pKi was 7.64 on Mu-type opioid receptor and 7.13 in assay [2]. Moreover, the Selectivity ratio in assay [1] is 0.6.
The corresponding values for `O=C1/C(=C\c2ccc(-c3ccccc3)cc2)C[C@@]2(O)[C@H]3Cc4ccc(O)c5c4C2(CCN3CC2CC2)[C@H]1O5` are 6.68, 6.40 and 4.2.

What is called pKi is the negative decadic logarithm of the Ki, by convention in mol/L.
